Compounds with a hit are over-represented: about 3.5% of the library has one in this group of screens.
RGS4 block – human RGS4 inhibition; HEK293 M3R/RGS4 inducible, Fluo-4 calcium flux; stronger effect = higher value; triggered by carbachol at its EC20; B-score at 10 µM; actives 0.45% (n = 310,000);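 active = B-score, a plate-corrected calcium signal, over three deviations above library mean, with baseline fluorescence within five deviations of library mean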;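 note: RGS4 expression induced by doxycycline in cells with stable M3 receptor; B-score is computed from the integrated fluorescence ratio over baseline after carbachol; higher B-score means a larger calcium signal and so more RGS4 inhibition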
RGS4 act – potentiators or activators of RGS4; actives 0.92% (n = 310,000); B-score at 10 µM; AID 463111; HEK293 M3R/inducible RGS4, carbachol calcium flux Fluo4; stronger effect = lower value;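 active = B-score of the integrated calcium signal more than 4 SD below the library mean, with starting fluorescence not abnormally high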;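 note: negative B-score means reduced calcium response which marks RGS4 activation or potentiation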
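Assay system: Inducible-RGS4 HEK293 cells carrying M3 receptor | Schedule: Compound preincubation 20 min at room temperature before agonist | Signal: Kinetic calcium fluorescence imaging with Fluo4-AM dye, 2 µM | Read-out basis: B score from integrated fluorescence ratio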
MrgX1 agonist – activates human MrgX1 receptor signaling; actives 0.44% (n = 310,000); MrgX1-HEK293 cells, Fluo-4 calcium fluorescence, agonist mode; stronger effect = higher value; Q96LB2; B-score at 10 µM; AID 588627;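 active = calcium response B-score plate-corrected fluorescence ratio at least 3 library SD, with starting fluorescence B-score inside 5 SD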
Target sequence (Q96LB2 whole entry, looked up): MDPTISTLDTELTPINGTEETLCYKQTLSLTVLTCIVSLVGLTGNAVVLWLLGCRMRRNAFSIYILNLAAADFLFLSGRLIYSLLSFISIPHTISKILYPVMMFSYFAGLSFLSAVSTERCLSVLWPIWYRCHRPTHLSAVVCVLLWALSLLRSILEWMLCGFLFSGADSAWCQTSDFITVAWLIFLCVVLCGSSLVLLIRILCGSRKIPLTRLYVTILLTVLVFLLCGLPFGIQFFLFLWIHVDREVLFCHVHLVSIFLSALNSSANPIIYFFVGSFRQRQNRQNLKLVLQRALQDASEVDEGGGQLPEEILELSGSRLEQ
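Material: MrgX1-expressing HEK293 cells; input: 15,000 cells per well; doses: test compound given as first of three sequential additions; schedule: overnight plating before 1 h dye loading; technique: Fluo-4 NW calcium-flux fluorescence, kinetic read; evaluation: baseline-normalised fluorescence change ratio, B-scored; control set: plate-wise positive and negative controls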
MrgX1 PAM – human MrgX1 positive allosteric modulation, primary screen. MrgX1-HEK293, Fluo-4 calcium flux, FDSS; stronger effect = higher value. B-score at 10 µM. actives 0.63% (n = 310,000);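 active = plate-corrected calcium response at least 3 library SD above typical, normal starting fluorescence, not activating the receptor alone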;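 note: compound read alongside a low EC10 to EC30 dose of BAM8-22 agonist; peak minus trough fluorescence over baseline measured at the second addition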
MrgX1 antagonist – blocks BAM8-22 activation of human MrgX1 receptor | MRGX1-HEK293 calcium flux, Fluo-4, BAM8-22 antagonism; stronger effect = lower value | Q96LB2 | B-score at 10 µM | AID 588676 | actives 1.3% (n = 310,000);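 active = calcium-response B-score plate-corrected more than 3 library SD below zero, starting fluorescence within 5 deviations, no agonist response on first addition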;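 note: peak minus trough fluorescence over baseline after final BAM8-22 challenge near maximal dose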
Each line names hits and unclear results; the compound was inactive in the other large screens.

CCN1C[C@]2(CO)CC[C@H](OC)[C@@]34C5C[C@H]6[C@H](OC)C5[C@](O)(C[C@H]6OC)[C@@H](C(OC)C23)[C@@H]14 (stereo partly drawn)	none
C=CCc1ccc(OC)cc1	none (no result: RGS4 block, RGS4 act)
O=C1OC(c2ccc([N+](=O)[O-])cc2)=N/C1=C/N1CC2CC(C1)c1cccc(=O)n1C2 (stereo not drawn)	MrgX1 agonist 57.3
CCOC(=O)C1(CCCc2ccccc2)CCN(C2CCCC2)CC1	RGS4 act -7
CN1Cc2c(c(C#N)c(N)n(C)c2=S)CC1(C)C	RGS4 act -9.35
Cc1ccsc1C(=O)C1CCCN(Cc2ccc(-n3cccn3)cc2)C1 (stereo not drawn)	none
C[C@@H]1CC2(CCCC[N+]2(C)C)C[C@H]1C	none
CCC(C)n1c(O)c(C=NCC2CCCO2)c(=O)[nH]c1=S (stereo not drawn)	RGS4 act -10
Cc1cccc(N2C(=O)NC(=O)/C(=C\c3ccc4c(c3)CCCN4Cc3ccccc3)C2=O)c1	MrgX1 PAM 12
Oc1ccc(-[n+]2c(-c3ccccc3)cc(-c3ccccc3)cc2-c2ccccc2)cc1	RGS4 act -7.23, MrgX1 PAM 12.3, MrgX1 antagonist -7.85
CC(=NCc1cccnc1)c1c(O)n(-c2ccccc2)c(=O)[nH]c1=O	none
c1ccc(P(c2ccccn2)c2ccccn2)cc1	none
CC(C)OCCCNC(=O)c1c(N)n(CC2CCCO2)c2nc3ccccc3nc12 (stereo not drawn)	RGS4 act -7.21
Cc1nc2ccccc2c(=O)n1/N=C/c1cc(Br)cc(Br)c1O	MrgX1 antagonist -8.6
CCN(CC)c1ccc(/C=C2\C(=O)NC(=S)N(c3ccc(OC)cc3OC)C2=O)o1	RGS4 act -7.24
N#CC(C#N)=NNc1ccc(-n2ccc(C(F)(F)F)n2)cc1	none
O=[N+]([O-])c1ccc(NC2CCCC2)c2ccncc12	none
O=[N+]([O-])c1ccc(N2CCCC2)c2ccncc12	MrgX1 antagonist -5.13
NC(Cc1ccccc1)Cc1ccccc1	none
O=[N+]([O-])c1ccc(NCCCN2CCOCC2)nc1	none
Clc1cccc(Cl)c1C1N2CCCN12 (stereo not drawn)	none
O=C1NC(=O)C(CCc2ccncc2)(Cc2ccc3c(c2)OCO3)C(=O)N1CCc1ccccc1 (stereo not drawn)	none
C[n+]1c(-c2ccccc2)cc(-c2ccc(O)cc2)cc1-c1ccccc1	none
CC(C)(O)[C@H]1O[C@H]2CC[C@@]3(C)[C@@](O)(CC[C@H]4Cc5c([nH]c6ccccc56)[C@@]43C)C2=CC1=O	MrgX1 antagonist -4.6
O=C(O)Cn1cc(/C=C2\C(=O)NC(=O)N(Cc3ccco3)C2=O)c2ccccc21	none
COc1ccc(C(=O)C2CCCN(Cc3cnc(C)s3)C2)cc1OC (stereo not drawn)	none
CC1CCCC(C)N1/N=C/c1c[nH]c2ccc(Br)cc12 (stereo not drawn)	MrgX1 PAM 12
CC1(C)CC(n2[nH]c(=O)c3c2NC(=O)CSC3c2ccccc2)CCO1 (stereo not drawn)	none
CC(C)C12CN3CCN(CC(C3)C1O)C2 (stereo not drawn)	none
COc1ccccc1-n1c(O)c(/C=N/NC(=S)Nc2ccccc2)c(=O)[nH]c1=S	none
CC[N+](CC)(CC)CCCOC(=O)C(O)(c1ccccc1)C1CCCCC1 (stereo not drawn)	RGS4 act -8.21
O=C(c1ccc(Cl)cc1)C1CCCN(Cc2cccc3cccnc23)C1 (stereo not drawn)	RGS4 act -7.07
Clc1ccc(C[n+]2c(-c3ccccc3)cc(-c3ccccc3)cc2-c2ccccc2)cc1	RGS4 act -8.1, MrgX1 antagonist -6.86
Nc1cc(C(=O)Nc2ccc(Cl)cc2)ccc1N1CC2CC(C1)c1cccc(=O)n1C2 (stereo not drawn)	none
N#CC(C#N)=Cc1ccc(N2CCOCC2)cc1	none
Cn1c(O)c(C=NC2CCCCCC2)c(=O)[nH]c1=S	MrgX1 antagonist -6.4
CCC1C=CC=CC[C@H](C)[C@@H](O)[C@](C)(O)C(=O)[C@@H](C)[C@H](O)[C@@H](C)C(=O)[C@H](C)[C@@H](O)[C@H](C)C=CC(=O)OC2[C@@H](C)C(CC1)OC1(CC[C@@H](C)C(C[C@H](C)O)O1)[C@@H]2C (stereo partly drawn)	MrgX1 antagonist -4.83 (no result: RGS4 block, RGS4 act)
C[N+]12CCC(CC1)C(C(O)(c1cccc(Cl)c1)c1cccc(Cl)c1)C2 (stereo not drawn)	RGS4 act -9.2
CC1=CC2/C=C(\C)CCC(O)C(O)/C=C/C(=O)C23C(=O)NC(CC(C)C)C3C1C (stereo not drawn)	none
CC(=O)N1N=C(c2c(O)n(C)c(=O)n(C)c2=O)CC1c1ccccc1 (stereo not drawn)	none
Cc1cc(-c2ccccc2)cc(-c2ccccc2)[n+]1CCc1ccccc1	RGS4 act -8.18, MrgX1 antagonist -4.63
